The results in this text go back to ChEMBL document CHEMBL1926583, “Synthesis and inhibitory activity of thymidine analogues targeting Mycobacterium tuberculosis thymidine monophosphate kinase” (Bioorg Med Chem, 2011).

The target of test [1] is T1, Thymidylate kinase (Mycobacterium tuberculosis, UniProt P9WKE1).
T1 sequence (P9WKE1 whole entry): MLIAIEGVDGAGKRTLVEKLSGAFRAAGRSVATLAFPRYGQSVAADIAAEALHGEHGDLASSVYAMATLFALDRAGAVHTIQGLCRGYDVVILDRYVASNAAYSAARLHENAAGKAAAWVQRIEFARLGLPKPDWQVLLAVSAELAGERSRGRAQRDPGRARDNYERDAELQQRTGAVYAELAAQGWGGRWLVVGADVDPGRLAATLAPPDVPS
Description: Competitive inhibition of Mycobacterium tuberculosis TMPK by Lineweaver-Burk analysis. The method in brief:
(§1)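 Coupled spectrophotometric assay at 334 nm (NADH oxidation via pyruvate kinase/lactate dehydrogenase/NDP kinase). Buffer 50 mM Tris-HCl pH 7.4, 50 mM KCl, 2 mM MgCl2, 0.2 mM NADH, 1 mM phosphoenolpyruvate. ATP 0.5 mM and dTMP 0.05 mM held fixed; analogue 0.003–1.5 mM.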

Test [2] in a line: Selectivity index, ratio of Ki for human TMPK to Ki for Mycobacterium tuberculosis TMPK.
The target of test [3] is T2, Thymidylate kinase (Homo sapiens) (UniProt P23919).
T2 sequence (whole entry): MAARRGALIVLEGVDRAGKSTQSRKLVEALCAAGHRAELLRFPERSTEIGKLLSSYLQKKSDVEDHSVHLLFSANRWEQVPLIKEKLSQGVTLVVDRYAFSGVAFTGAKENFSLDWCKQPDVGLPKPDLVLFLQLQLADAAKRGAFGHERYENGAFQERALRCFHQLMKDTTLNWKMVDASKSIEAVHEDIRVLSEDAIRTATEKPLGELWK
Description: Competitive inhibition of human TMPK at 1 mM by Lineweaver-Burk analysis. The method, boiled down: as §1

Test [4] in a line: Antimycobacterial activity against Mycobacterium bovis BCG 1173P2 after 8 days by resazurin reduction assay. It counts as functional, Mycobacterium bovis BCG str. Pasteur 1173P2. The note with it: Mycobacterium tuberculosis variant bovis BCG, 192 h. The method, boiled down:
(§2)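 M. bovis BCG 1173P2 grown in 7H9 Middlebrook broth with 0.2% glycerol and 0.5% Tween-80. Compounds tested as serial 2-fold dilutions, with bacteria at 10^5 per mL. Incubated at 37 °C in humidified normal air for 8 days. Resazurin 0.01% (wt/vol) then added, followed by overnight incubation at 37 °C. Growth read as the OD difference 570 minus 630 nm (blue-to-pink change).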
Background: The colour change of resazurin is a common sign of viable cells or microbes.

Test [5] deals with T3, Thymidylate kinase (Mycobacterium tuberculosis) (UniProt P9WKE1).
T3 sequence (whole entry): T1 sequence (P9WKE1 whole entry)
Description: Competitive inhibition of Mycobacterium tuberculosis TMPK at 0.05 mM by Lineweaver-Burk analysis. The method in brief:
as §1

Test [6] relates to Mycobacterium bovis BCG str. Pasteur 1173P2. Description: Antimycobacterial activity against Mycobacterium bovis BCG 1173P2 at 25 ug/mL after 8 days by resazurin reduction assay. It counts as functional. The method in brief: as §2
Test [7] addresses T2, Thymidylate kinase (Homo sapiens). Briefly: Competitive inhibition of human TMPK at 0.05 mM by Lineweaver-Burk analysis. The method, boiled down: as §1
The target in test [8] is T4, Thymidylate kinase (Homo sapiens, UniProt P23919).
T4 sequence (P23919 whole entry): T2 sequence (whole entry)
Briefly: Competitive inhibition of human TMPK by Lineweaver-Burk analysis. The method, boiled down:
as §1

pKi: −log10 of the molar value. Converted amounts (≈) assume the structure as drawn. The source made the active and inactive calls. The calls are words filed in the database; no cut-off is given here.

As usually defined, the pKi is −log10 of the Ki, conventionally taken in molar units. A high value points to a low Ki. A word on the inhibition: it is how much of the control response was suppressed. As usually defined, the MIC99 is an inhibitory concentration at the 99% level, which refers to growth in some studies and to a panel of isolates in others.

Consider `Cc1cn([C@H]2C[C@H](n3cc(-c4ccccc4)nn3)[C@@H](CO)O2)c(=O)[nH]c1=O`, for which the pKi in test [1] was 5.38.

For `Cc1cn([C@H]2C[C@H](n3cc(Cc4ccccc4)nn3)[C@@H](CO)O2)c(=O)[nH]c1=O`, the negative-log Ki (pKi) in test [1] is 5.57. The Ratio Ki in test [2] is over 100. Further, in test [3], the inhibition result was “inactive”. Take `Cc1cn([C@H]2C[C@H](N=[N+]=[N-])[C@@H](CO)O2)c(=O)[nH]c1=S`: the negative-log Ki (pKi) in test [1] was at most 4.00. On the same count and under the same terms, as for `Cc1cn([C@@H]2C[C@H](n3cc(-c4ccc(Cl)cc4)nn3)[C@@H](CO)O2)c(=O)[nH]c1=O`, the figure is 4.46. In test [4], `Cc1cn([C@@H]2C[C@H](O)[C@@H](CNC(=S)Nc3ccccc3)O2)c(=O)[nH]c1=S` registered an MIC99 of over 100 µg/mL. Also, the inhibition entry in test [5] was “inactive”. `Cc1cn([C@H]2C[C@H](O)[C@@H](Cn3cc(-c4ccc(Cl)cc4)nn3)O2)c(=O)[nH]c1=O` gave a negative-log Ki (pKi) in test [1] of 3.70. Still for that read-out and setting: as for `Cc1cn([C@H]2C[C@H](n3cc(-c4ccc(Cl)cc4)nn3)[C@@H](CO)O2)c(=O)[nH]c1=O`, the figure is 5.68.

As to `Cc1cn([C@H]2C[C@H](NC(=S)Nc3ccc(Cl)c(C(F)(F)F)c3)[C@@H](CO)O2)c(=O)[nH]c1=O`, the negative-log Ki (pKi) in test [1] is 5.00. On the same count and under the same terms, the value for `Cc1cn([C@H]2C[C@H](n3cc(-c4ccc(Cl)cc4)nn3)[C@@H](CO)O2)c(=O)[nH]c1=S` was 4.82; that for `Cc1cn([C@H]2C[C@H](O)[C@@H](CNC(=S)Nc3ccc(Cl)c(C(F)(F)F)c3)O2)c(=O)[nH]c1=O` was 4.84. In test [1], `Cc1cn([C@@H]2C[C@H](N=[N+]=[N-])[C@@H](CO)O2)c(=O)[nH]c1=O` gave a pKi of 5.22. Regarding `Cc1cn([C@@H]2C[C@H](O)[C@@H](CNC(=S)Nc3ccc(Cl)c(C(F)(F)F)c3)O2)c(=O)[nH]c1=S`, the pKi in test [1] is 6.77. Further, in test [2], the Ratio Ki was over 100. Also, the MIC99 in test [4] was determined as 25 µg/mL (≈ 50.5 µM). In test [6], this molecule came in with an inhibition of 100%. Also, in test [7], the inhibition entry is “inactive”. For `Cc1cn([C@H]2C[C@H](Nc3nnnn3-c3ccc(Cl)c(C(F)(F)F)c3)[C@@H](CO)O2)c(=O)[nH]c1=O`, the pKi in test [1] was 4.35.

The molecule `Cc1cn([C@@H]2C[C@H](O)[C@@H](Cn3cc(-c4ccc(Cl)cc4)nn3)O2)c(=O)[nH]c1=O` gave a negative logarithm of the Ki (pKi) in test [1] of 5.05. As for `Cc1cn([C@H]2C[C@H](O)[C@@H](CNc3nnnn3-c3ccc(Cl)c(C(F)(F)F)c3)O2)c(=O)[nH]c1=O`, in test [1], the pKi was 4.14. As to `Cc1cn([C@H]2C[C@H](NC(=O)Nc3ccc(Cl)c(C(F)(F)F)c3)[C@@H](CO)O2)c(=O)[nH]c1=O`, the values for the pKi in test [1] and in test [8] were 5.55 and 4.02, respectively. For the same molecule, the Ratio Ki in test [2] was 34. `Cc1cn([C@H]2C[C@H](n3nnnc3NCc3ccccc3)[C@@H](CO)O2)c(=O)[nH]c1=O` had a pKi in test [1] of 5.64. Further, in test [2], the Ratio Ki is over 100. Further, the inhibition result in test [3] is “inactive”.
